Assay results published in ChEMBL document CHEMBL1122345, “Antihypertensive agents: angiotensin converting enzyme inhibitors. 1-[3-(Acylthio)-3-aroylpropionyl]-L-prolines” (J Med Chem, 1983).

Tests used:
[1] = biological target: T1, Angiotensin-converting enzyme (Rattus norvegicus) (UniProt P47820); experiment: Change in mean arterial blood pressure (MABP) after 20 mg/kg (po) dosage in Aorta-Coated renal hypertensive rat at 2.0 h; assay type: functional, organism-based; design: dose 20 mg/kg
T1 sequence (whole entry): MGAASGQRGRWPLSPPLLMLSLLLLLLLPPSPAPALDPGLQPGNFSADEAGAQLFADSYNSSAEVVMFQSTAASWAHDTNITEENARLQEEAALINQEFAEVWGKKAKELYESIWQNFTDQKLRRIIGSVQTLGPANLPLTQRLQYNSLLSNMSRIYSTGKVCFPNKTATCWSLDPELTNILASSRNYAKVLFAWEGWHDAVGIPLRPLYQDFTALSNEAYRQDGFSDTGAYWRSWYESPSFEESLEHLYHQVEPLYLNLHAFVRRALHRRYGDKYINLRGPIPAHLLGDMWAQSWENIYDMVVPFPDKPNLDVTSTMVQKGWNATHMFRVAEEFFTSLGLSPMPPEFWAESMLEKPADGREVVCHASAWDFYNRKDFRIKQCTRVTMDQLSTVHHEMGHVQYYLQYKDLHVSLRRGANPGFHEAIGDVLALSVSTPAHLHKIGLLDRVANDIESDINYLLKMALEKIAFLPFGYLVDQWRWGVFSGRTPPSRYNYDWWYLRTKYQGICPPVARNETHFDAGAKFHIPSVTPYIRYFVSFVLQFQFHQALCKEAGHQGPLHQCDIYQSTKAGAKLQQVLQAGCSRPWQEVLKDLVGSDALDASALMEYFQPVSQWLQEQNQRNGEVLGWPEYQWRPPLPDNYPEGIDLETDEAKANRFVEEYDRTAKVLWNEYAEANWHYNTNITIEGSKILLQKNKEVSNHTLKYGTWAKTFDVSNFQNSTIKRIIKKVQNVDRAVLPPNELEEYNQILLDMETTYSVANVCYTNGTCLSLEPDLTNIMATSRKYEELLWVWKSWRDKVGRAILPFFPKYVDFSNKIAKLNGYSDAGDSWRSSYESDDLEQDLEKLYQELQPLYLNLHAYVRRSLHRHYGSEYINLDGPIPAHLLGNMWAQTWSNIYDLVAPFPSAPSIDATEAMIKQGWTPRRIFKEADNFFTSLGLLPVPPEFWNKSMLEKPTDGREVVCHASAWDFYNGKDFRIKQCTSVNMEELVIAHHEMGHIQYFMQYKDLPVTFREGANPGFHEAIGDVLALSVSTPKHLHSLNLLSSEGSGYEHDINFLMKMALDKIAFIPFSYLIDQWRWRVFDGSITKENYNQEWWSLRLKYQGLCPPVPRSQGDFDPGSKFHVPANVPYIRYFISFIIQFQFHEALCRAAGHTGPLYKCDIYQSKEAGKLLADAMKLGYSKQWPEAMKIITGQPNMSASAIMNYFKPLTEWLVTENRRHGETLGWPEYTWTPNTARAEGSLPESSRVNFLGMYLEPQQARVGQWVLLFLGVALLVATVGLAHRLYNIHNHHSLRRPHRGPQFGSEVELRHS
Summary of the method: (§1)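 Oral gavage to conscious, unrestrained rats made hypertensive by complete aortic ligation between the renal artery origins; only rats with MABP ≥150 mmHg on days 4–6 after coarctation used. Vehicle: ethanol, polyethylene glycol, Tween-80, diluted with saline. Direct arterial pressure via indwelling carotid cannula implanted 24 h earlier; change vs vehicle controls, means ± standard error, unpaired Student's t test.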

[2] = biological target: T1, Angiotensin-converting enzyme (Rattus norvegicus); experiment: (§2) Change in mean arterial blood pressure (MABP) after 20 mg/kg (po) dosage in Aorta-Coated renal hypertensive rat at 0.5 h; assay type: functional, organism-based; design: dose 20 mg/kg; summary of the method: as §1
Rattus norvegicus = experiment: as §2; assay type: functional; summary of the method: as §1

Structure (SMILES)	Delta MABP [1] [mmHg]	Delta MABP [2] [mmHg]	Delta MABP (Rattus norvegicus) [mmHg]
O=C(SC(CC(=O)N1CCCC1C(=O)O)C(=O)c1ccc(Br)cc1)c1ccccc1 (stereo not given)	-14.3	-10	
CC(=O)SC(CC(=O)N1CCCC1C(=O)O)C(=O)c1ccccc1 (stereo not given)	-5.25		-19.2
CC(=O)SC(CC(=O)N1CCCC1C(=O)O)C(=O)c1ccc2ccccc2c1 (stereo not given)	-6.67	-17.3	
CC(=O)SC(CC(=O)N1CCCC1C(=O)O)C(=O)c1ccc(Br)cc1 (stereo not given)	-10.4	-18.3	
CC(=O)SC(CC(=O)N1CCCC1C(=O)O)C(=O)c1ccc(C(C)(C)C)cc1 (stereo not given)	-19.2	-30	
C[C@H](CS)C(=O)N1CCC[C@H]1C(=O)O	-21.7	-27.7	
CC(=O)SC(CC(=O)N1CCCC1C(=O)O)C(=O)c1ccc(F)cc1 (stereo not given)	-14.7	-15.8	
CC(=O)S[C@@H](C(=O)c1cccc(F)c1)[C@@H](C)C(=O)N1CCC[C@H]1C(=O)O		-17.5	
O=C(SC(CC(=O)N1CCCC1C(=O)O)C(=O)c1ccccc1)c1ccccc1 (stereo not given)	-22.7	-1	
CC(=O)SC(CC(=O)N1CCCC1C(=O)O)C(=O)c1cccc(F)c1 (stereo not given)	-5.43	-17	
O=C(SC(CC(=O)N1CCCC1C(=O)O)C(=O)c1ccc(F)cc1)c1ccccc1 (stereo not given)	-6.5	-12	
CC(=O)SC(C(=O)c1ccc(Cl)cc1)C(C)C(=O)N1CCCC1C(=O)O (stereo not given)	-30.5	-24	
COc1ccc(C(=O)C(CC(=O)N2CCCC2C(=O)O)SC(C)=O)cc1F (stereo not given)	-11	-12.7	
O=C(SC(CC(=O)N1CCCC1C(=O)O)C(=O)c1cccc(F)c1)c1ccccc1 (stereo not given)	3.75	-41	
CC(=O)SC(CC(=O)N1CCCC1C(=O)O)C(=O)c1ccc(Cl)cc1 (stereo not given)	-11.7		-17.33
CC(=O)S[C@H](C(=O)c1cccc(F)c1)[C@@H](C)C(=O)N1CCC[C@H]1C(=O)O	-28	-24.8	
CC(=O)S[C@H](C(=O)c1ccc(Br)cc1)[C@@H](C)C(=O)N1CCC[C@H]1C(=O)O	-26.7	-23.5	
CC(=O)S[C@H](C(=O)c1ccccc1)[C@@H](C)C(=O)N1CCC[C@H]1C(=O)O	-23.2	-23	
CC(=O)S[C@@H](C(=O)c1ccccc1)[C@@H](C)C(=O)N1CCC[C@H]1C(=O)O	-17.1	-22.4	
CC(=O)SC(CC(=O)N1CCCC1C(=O)O)C(=O)c1ccc2c(c1)CCC2 (stereo not given)	-30	-18.5	
CC(=O)S[C@@H](C(=O)c1ccc(Br)cc1)[C@@H](C)C(=O)N1CCC[C@H]1C(=O)O	-31.3	-27.1	
O=C(c1ccc(Br)cc1)C(S)CC(=O)N1CCCC1C(=O)O (stereo not given)	-12	-8.8	
CC(=O)SC(CC(=O)N1CCCC1C(=O)O)C(=O)c1cccc(C(F)(F)F)c1 (stereo not given)	-0.83	-17.5	
